Data set [1] concerns Rattus norvegicus. As to the kind of experiment: Effect on pituitary weight in rat 13762 cells allografted Fischer 344 rat at 100 mg/kg, ip qd for 20 days relative to control. Type of data set: functional, Pituitary gland cell. The conditions noted are these: route intraperitoneal. In short, it runs like this: (§1)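 Female Fischer 344 rats, about 40 days old, received subcutaneous right-side grafts of 13762 mammary adenocarcinoma on day 0. From day 1 they got test compound in sesame oil ip daily for 20 days at 10 or 100 (mg/kg)/day. Vehicle controls got 0.5 mL/day. Endpoints were survivors/treated and FBW (minus tumor)/IBW. Tumor weight, final tumor size (length + width/2), and organ weights per 100 g were reported as % control.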

Data set [2] has as its system Rattus norvegicus. The data set is described as follows: Effect on uterine weight in rat 13762 cells allografted Fischer 344 rat at 100 mg/kg, ip qd for 20 days relative to control. Type of data set: functional. The conditions noted are these: route intraperitoneal. Summed up:
as §1

In data set [3] the test system is 13762. As to the kind of experiment: Antitumor activity against rat 13762 cells allografted in Fischer 344 rat assessed as tumor weight at 100 mg/kg, ip qd for 20 days relative to control. The following applies: route intraperitoneal. The class given is functional. Summed up: as §1
Data set [4] concerns Rattus norvegicus. The data set is described as follows: Effect on adrenal weight in rat 13762 cells allografted Fischer 344 rat at 100 mg/kg, ip qd for 20 days relative to control. The class given is functional. The conditions noted are these: route intraperitoneal. Summed up:
as §1

The subject of data set [5] is Rattus norvegicus. The data set is described as follows: Effect on thymus weight in rat 13762 cells allografted Fischer 344 rat at 100 mg/kg, ip qd for 20 days relative to control. Type of data set: functional. The conditions noted are these: route intraperitoneal. In short, it runs like this: as §1
The subject of data set [6] is 13762. As to the kind of experiment: Antitumor activity against rat 13762 cells allografted in Fischer 344 rat assessed as host survival at 100 mg/kg, ip qd for 20 days. The class given is functional, organism-based. The arrangement: dose 100 mg/kg. In short, it runs like this: as §1
Data set [7] deals with Rattus norvegicus. As to the kind of experiment: Effect on spleen weight in rat 13762 cells allografted Fischer 344 rat at 100 mg/kg, ip qd for 20 days relative to control. Type of data set: functional. The following applies: route intraperitoneal. In short, it runs like this: as §1
Data set [8] deals with Rattus norvegicus. As to the kind of experiment: Toxicity in rat 13762 cells allografted in Fischer 344 rat assessed as ratio of final body weight to initial body weight at 100 mg/kg, ip qd for 20 days. The class given is organism-based. More on the design: dose 100 mg/kg, route intraperitoneal. The following applies: in vivo, 480 h. Summed up: as §1
Data set [9] concerns Rattus norvegicus. As to the kind of experiment: Effect on ovarian weight in rat 13762 cells allografted Fischer 344 rat at 100 mg/kg, ip qd for 20 days relative to control. The conditions noted are these: route intraperitoneal. Type of data set: functional. Summed up: as §1
In data set [10] the test system is Rattus norvegicus. As to the kind of experiment: Androgenic activity in castrate rat assessed as seminal vesicle weight at 3 mg, sc qd for 7 days by autopsy analysis (reference value: 13.6 +/- 0.19 mg). Type of data set: functional.
The test system of data set [11] is Rattus norvegicus. As to the kind of experiment: Androgenic activity in castrate rat assessed as ventrol prostate weight at 3 mg, sc qd for 7 days by autopsy analysis (reference value: 17.5 +/- 0.41 mg). Type of data set: functional, Prostate gland.
The test system of data set [12] is Rattus norvegicus. The data set is described as follows: Toxicity in rat 13762 cells allografted in Fischer 344 rat assessed as ratio of final body weight to initial body weight at 10 mg/kg, ip qd for 20 days. Type of data set: organism-based. The arrangement: dose 10 mg/kg, route intraperitoneal. The conditions noted are these: in vivo, 480 h. Summed up: as §1

Data set [13] deals with 13762. The data set is described as follows: Antitumor activity against rat 13762 cells allografted in Fischer 344 rat assessed as host survival at 10 mg/kg, ip qd for 20 days. The arrangement: dose 10 mg/kg. The class given is functional, organism-based. Summed up: as §1
Data set [14] deals with Rattus norvegicus. The data set is described as follows: Effect on uterine weight in rat 13762 cells allografted Fischer 344 rat at 10 mg/kg, ip qd for 20 days relative to control. The class given is functional. The conditions noted are these: route intraperitoneal. In short, it runs like this: as §1
Data set [15] concerns Rattus norvegicus. The data set is described as follows: Effect on spleen weight in rat 13762 cells allografted Fischer 344 rat at 10 mg/kg, ip qd for 20 days relative to control. Type of data set: functional. The following applies: route intraperitoneal. Summed up:
as §1

Data set [16] has as its system Rattus norvegicus. The data set is described as follows: Effect on ovarian weight in rat 13762 cells allografted Fischer 344 rat at 10 mg/kg, ip qd for 20 days relative to control. The following applies: route intraperitoneal. Type of data set: functional. Summed up: as §1
The subject of data set [17] is Rattus norvegicus. As to the kind of experiment: Androgenic activity in castrate rat assessed as change in body weight at 3 mg, sc qd for 7 days by autopsy analysis (reference value: 88 gram). The class given is functional.
Data set [18] relates to 13762. The data set is described as follows: Antitumor activity against rat 13762 cells allografted in Fischer 344 rat assessed as tumor weight at 10 mg/kg, ip qd for 20 days relative to control. The class given is functional. The conditions noted are these: route intraperitoneal. In short, it runs like this:
as §1

The subject of data set [19] is Rattus norvegicus. As to the kind of experiment: Effect on adrenal weight in rat 13762 cells allografted Fischer 344 rat at 10 mg/kg, ip qd for 20 days relative to control. Type of data set: functional. The following applies: route intraperitoneal. Summed up:
as §1

For data set [20], the system named is Rattus norvegicus. As to the kind of experiment: Myotrophic activity in castrate rat assessed as levator ani weight at 3 mg, sc qd for 7 days by autopsy analysis (reference value: 23.6 +/- 1.08 mg). The class given is functional.
Data set [21] has as its system Rattus norvegicus. The data set is described as follows: Effect on thymus weight in rat 13762 cells allografted Fischer 344 rat at 10 mg/kg, ip qd for 20 days relative to control. The class given is functional. The following applies: route intraperitoneal. In short, it runs like this:
as §1

For data set [22], the system named is 13762. As to the kind of experiment: Antitumor activity against rat 13762 cells allografted in Fischer 344 rat assessed as final tumor size at 10 mg/kg, ip qd for 20 days relative to control. The class given is functional. The following applies: route intraperitoneal. In short, it runs like this: as §1

Activity calls are given as the source filed them. No cut-off for these calls is given here.

Consider `C[C@H]1CC2=CC(=O)CC[C@]2(C)[C@H]2CC[C@]3(C)[C@@H](O)CC[C@H]3[C@H]12`, for which the Activity is on record as 73% in the data set with Rattus norvegicus [1]; 202% in the data set on Rattus norvegicus [2]; 103% with 13762 [3]; 70% in the data set on Rattus norvegicus [4]; 47% with Rattus norvegicus [5]; 108% with Rattus norvegicus [7]. The Activity in the data set on Rattus norvegicus [9] worked out at 72%. In addition, the result in the data set on 13762 [6] was Active. The Ratio in the data set on Rattus norvegicus [8] was found to be 1.58.

In the case of `CC(=O)O[C@H]1CC[C@H]2[C@@H]3[C@@H](C)C[C@H]4CC(=O)CC[C@]4(C)[C@H]3CC[C@]12C`, the Activity in the data set on Rattus norvegicus [10] was 45.8 mg; in the data set with Rattus norvegicus [11], 81.4 mg; in the data set on Rattus norvegicus [1], 56%; in the data set on Rattus norvegicus [2], 151%; in the data set with Rattus norvegicus [14] it was 143%; in the data set on Rattus norvegicus [15] it was 77%. The Activity in the data set with 13762 [3] amounted to 132%; with Rattus norvegicus [4] it was 68%; with Rattus norvegicus [5], 48%; in the data set on Rattus norvegicus [16] it was 77%; with Rattus norvegicus [17], 90 g; with 13762 [18] it was 84%. For the same compound, the Activity is reported as 68% with Rattus norvegicus [19]; 63.3 mg with Rattus norvegicus [20]; 108% in the data set with Rattus norvegicus [7]; 71% in the data set on Rattus norvegicus [21]; 90% with 13762 [22]; 62% with Rattus norvegicus [9]. Also, the Ratio worked out at 1.58 with Rattus norvegicus [12] and 1.81 in the data set on Rattus norvegicus [8]. In addition, the outcome with 13762 [13] and in the data set with 13762 [6] was Active.

On to `CC(=O)O[C@H]1CC[C@H]2[C@@H]3[C@@H](C)C[C@H]4CSC[C@]4(C)[C@H]3CC[C@]12C`, for which the Activity in the data set with Rattus norvegicus [10] amounted to 11.8 mg; with Rattus norvegicus [11], 18.6 mg; with Rattus norvegicus [1], 90%; with Rattus norvegicus [2], 128%; in the data set with Rattus norvegicus [14], 124%; with Rattus norvegicus [15] it was 81%. The Activity was determined as 133% in the data set with 13762 [3]; 87% with Rattus norvegicus [4]; 79% in the data set on Rattus norvegicus [5]; 105% with Rattus norvegicus [16]; 90 g with Rattus norvegicus [17]; 85% in the data set on 13762 [18]. For the same compound, the Activity with Rattus norvegicus [19] came to 101%; with Rattus norvegicus [20] it was 25.7 mg; in the data set on Rattus norvegicus [7], 145%; in the data set with Rattus norvegicus [21], 125%; in the data set on 13762 [22] it was 85%; in the data set on Rattus norvegicus [9], 87%. In addition, the Ratio is given as 1.5 with Rattus norvegicus [12] and 1.55 in the data set on Rattus norvegicus [8]. Further, the outcome in the data set on 13762 [13] and in the data set on 13762 [6] was Active.

For the compound `CCC(=O)O[C@H]1CC[C@H]2[C@@H]3CCC4=CC(=O)CC[C@]4(C)[C@H]3CC[C@]12C` [TESTOSTERONE PROPIONATE], the Activity with Rattus norvegicus [10] stood at 65.9 mg; in the data set on Rattus norvegicus [11] it was 126 mg; with Rattus norvegicus [17], 98 g; in the data set on Rattus norvegicus [20] it was 68.2 mg.

Take `CC(=O)O[C@H]1CC[C@H]2[C@@H]3CC[C@H]4CSC[C@]4(C)[C@H]3CC[C@]12C`: the Activity in the data set with Rattus norvegicus [10] was determined as 48.6 mg; in the data set with Rattus norvegicus [11] it was 61.9 mg; with Rattus norvegicus [17], 95 g; in the data set with Rattus norvegicus [20], 65.2 mg.

Consider `C[C@H]1CC2=CC(=O)CC[C@]2(C)[C@H]2CC[C@@]3(C)[C@@H](CC[C@]3(C)O)[C@H]12` [CALUSTERONE], for which the Activity came out at 80% in the data set on Rattus norvegicus [1]; 148% in the data set with Rattus norvegicus [2]; 123% in the data set on 13762 [3]; 73% in the data set on Rattus norvegicus [4]; 57% in the data set with Rattus norvegicus [5]; 115% in the data set with Rattus norvegicus [7]. The compound further returned an Activity with Rattus norvegicus [9] of 60%. In addition, in the data set with 13762 [6], the result was Active. In addition, the Ratio with Rattus norvegicus [8] is on record as 1.64.

Regarding `CC(=O)O[C@H]1CC[C@H]2[C@@H]3CCC4=CC(=O)CC[C@]4(C)[C@H]3CC[C@]12C`, the Activity is 71% with Rattus norvegicus [1]; 179% with Rattus norvegicus [2]; 123% in the data set on 13762 [3]; 88% with Rattus norvegicus [4]; 31% with Rattus norvegicus [5]; 100% in the data set with Rattus norvegicus [7]. Further, in the data set with Rattus norvegicus [9], the Activity is reported as 65%. For the same compound, the result in the data set on 13762 [6] was Active. The Ratio in the data set with Rattus norvegicus [8] came to 1.68.

For the origin of these results see ChEMBL document CHEMBL3244354, “Syntheses and biological activities of 7 beta-methyl steroids” (J Med Chem, 1979).
